In ChEMBL document CHEMBL1157852, “Modulation of doxorubicin activity in cancer cells by conjugation with fatty acyl and terpenyl hydrazones” (Eur J Med Chem, 2010):
Activity calls are given as the source filed them. No cut-off for these calls is given here.

Columns and labels:
MCF7 [1] = test: Cytotoxicity against human topotecan-resistant MCF7 cells after 48 hrs by MTT assay; format: functional, cell-based; conditions: MCF7, 48 h
In short: (§1)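 MTT assay. Cells seeded and cultured 24 h, then exposed to compound for 24, 48 or 72 h. MTT added to a final 0.05% (HL-60, 518A2) or 0.1% (KB-V1, MCF-7) for 2 h. Formazan dissolved in 10% SDS/DMSO with 0.6% acetic acid; absorbance read at 570 nm against 630 nm background. Viability taken relative to untreated controls (100%). IC50 from concentration-response curves, mean ± SD of four independent experiments.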

518A2 [2] = test: Induction of apoptosis in human 518A2 cells assessed as increase of caspase 9 activity at 5 uM after 2 hrs by luminometric assay; format: functional, cell-based
In short: (§2)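 HL-60 and 518A2 cells treated with 5 µM compound and sampled at intervals from 1 to 24 h. Lysed in 50 mM Tris-HCl pH 7.4, 150 mM NaCl, 1% Triton X-100 with protease inhibitors for 15 min at 4 °C, spun at 800 g. Protein measured by Bradford. Caspase-3/7, -8 and -9 activities read with luminogenic peptide substrates; reported as relative luminescence.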

518A2 [3] = test: Induction of apoptosis in human 518A2 cells assessed as increase of caspase 3 activity at 5 uM after 1 to 24 hrs by luminometric assay; format: functional, cell-based; in short: as §2
[4] = Cytotoxicity against human 518A2 cells after 72 hrs by MTT assay; format: functional, cell-based; conditions: 518A2, 72 h; in short: as §1
[5] = Cytotoxicity against human vinblastine-resistant KBV1 cells after 72 hrs by MTT assay; format: functional, cell-based; conditions: KB-V1, 72 h; in short: as §1
HL-60 [6] = test: Cytotoxicity against human HL60 cells after 48 hrs by MTT assay; format: functional, cell-based; conditions: HL-60, 48 h; in short: as §1
518A2 [7] = test: Induction of apoptosis in human 518A2 cells assessed as increase of caspase 9 activity at 5 uM after 1 to 24 hrs by luminometric assay; format: functional, cell-based; in short: as §2
HL-60 [8] = test: Induction of apoptosis in human HL60 cells assessed as increase of caspase 3 activity at 5 uM after 1 to 24 hrs by luminometric assay; format: functional, cell-based; in short: as §2
518A2 [9] = test: Induction of apoptosis in human 518A2 cells assessed as increase of ratio of Bax to Bcl-2 mRNA expression at 5 uM after 6 to 18 hrs by RT-PCR analysis; format: functional, cell-based
In short: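 518A2 cells exposed to 5 µM compound for 6 h or 18 h. bax and bcl-2 mRNA quantified by real-time PCR, normalised to GAPDH, and expressed as the bax/bcl-2 ratio.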

HL-60 [10] = test: Cytotoxicity against human HL60 cells after 72 hrs by MTT assay; format: functional, cell-based; conditions: HL-60, 72 h; in short: as §1
HL-60 [11] = test: Induction of apoptosis in human HL60 cells assessed as appearance of intact mitochondria in cytosol at 5 uM after 6 hrs using JC1 dye relative to control; format: functional
In short: (§3)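 Mitochondrial membrane potential measured with JC-1. Cells exposed to 5 µM compound for 6 or 18 h, pelleted at 400 g, stained with 0.2× JC-1 at 37 °C for 15 min (HL-60) or 35 min (518A2), washed and resuspended in PBS. Red fluorescence (ex 585/em 590 nm) and green (ex 510/em 527 nm) read; red/green ratio relative to untreated controls (100%). Mean ± SD, four independent experiments.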

518A2 [12] = test: Induction of apoptosis in human 518A2 cells assessed as appearance of intact mitochondria in cytosol at 5 uM after 18 hrs using JC1 dye relative to control; format: functional; in short: as §3
[13] = Cytotoxicity against human 518A2 cells after 24 hrs by MTT assay; format: functional, cell-based; conditions: 518A2, 24 h; in short: as §1
[14] = Cytotoxicity against human 518A2 cells after 48 hrs by MTT assay; format: functional, cell-based; conditions: 518A2, 48 h; in short: as §1
HL-60 [15] = test: Induction of apoptosis in human HL60 cells assessed as appearance of intact mitochondria in cytosol at 5 uM after 18 hrs using JC1 dye relative to control; format: functional; in short: as §3
MCF7 [16] = test: Cytotoxicity against human topotecan-resistant MCF7 cells after 72 hrs by MTT assay in presence of […] BCRP inhibitor fumitremorgin C; format: functional, cell-based; conditions: MCF7, 72 h
In short: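 MCF-7/Topo cells grown in E-MEM with 2.2 g/L NaHCO₃, 110 mg/L sodium pyruvate and 5% FCS. Cells were seeded, cultured 24 h, given fumitremorgin C, then exposed to compound for 72 h. MTT was added (final 0.1%) for 2 h, medium discarded, and formazan dissolved in 10% SDS/DMSO with 0.6% acetic acid. A570 (630 background) read versus untreated controls; IC50 from concentration-response curves; four independent experiments, mean ± SD.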

HL-60 [17] = test: Induction of apoptosis in human HL60 cells assessed as DNA ladder formation at 5 uM after 24 hrs by agarose gel electrophoresis; format: functional, cell-based
In short: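 HL-60 cells incubated with 5 µM compound for 24 h, then examined for DNA ladder patterns.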

HL-60 [18] = test: Cytotoxicity against human HL60 cells assessed as increase in ROS production at 5 uM after 72 hrs by NBT reduction assay relative to control; format: functional
In short: (§4)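 NBT assay. HL-60 cells (0.5×10⁶/mL) or trypsinised 518A2 cells (5×10⁴/mL) pre-incubated 24 h at 37 °C, then given compound at a final 5 µM for 24 or 72 h. Medium removed; cells incubated with 0.1% NBT for 1 h (HL-60) or 4 h (518A2). Diformazan dissolved in 2 M KOH/DMSO; A630 read against 405 nm. Given as % of untreated controls; double quadruplicates.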

HL-60 [19] = test: Induction of apoptosis in human HL60 cells assessed as increase of caspase 9 activity at 5 uM after 1 to 24 hrs by luminometric assay; format: functional, cell-based
In short: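 HL-60 leukaemia cells were treated with test compound and sampled at intervals from 1 to 24 h. Protein was measured by Bradford. Caspase-9 (Caspase-Glo 8 for line 1) was read from a luminogenic peptide substrate as relative luminescence.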

518A2 [20] = test: Induction of apoptosis in human 518A2 cells assessed as increase of caspase 8 activity at 5 uM after 1 to 24 hrs by luminometric assay; format: functional, cell-based; in short: as §2
MCF7 [21] = test: Cytotoxicity against human topotecan-resistant MCF7 cells after 72 hrs by MTT assay; format: functional, cell-based; conditions: MCF7, 72 h; in short: as §1
[22] = Cytotoxicity against human vinblastine-resistant KBV1 cells after 48 hrs by MTT assay; format: functional, cell-based; conditions: KB-V1, 48 h; in short: as §1
[23] = Ratio of IC50 for human vinblastine-resistant KBV1 cells in presence of […] ABC transporter inhibitor verapamil hydrochloride to IC50 for human vinblastine-resistant KBV1 cells; format: functional
In short: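 MTT assay in P-gp-overexpressing KB-V1/Vbl cells grown in D-MEM with 10% FCS and antibiotics. Cells were seeded and cultured 24 h, verapamil hydrochloride was optionally added, and compound exposure ran 24, 48 or 72 h. MTT was added to 0.1% final for 2 h. After the medium was discarded, formazan was dissolved in 10% SDS/DMSO with 0.6% acetic acid and read at 570 nm (630 nm background). IC50 came from concentration-response curves, four independent experiments, and the ratio is IC50 with inhibitor over IC50 without.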

MCF7 [24] = test: Cytotoxicity against human topotecan-resistant MCF7 cells after 24 hrs by MTT assay; format: functional, cell-based; conditions: MCF7, 24 h; in short: as §1
[25] = Cytotoxicity against human 518A2 cells assessed as increase in ROS production at 5 uM after 72 hrs by NBT reduction assay relative to control; format: functional; in short: as §4
518A2 [26] = test: Induction of apoptosis in human 518A2 cells assessed as appearance of intact mitochondria in cytosol at 5 uM after 6 hrs using JC1 dye relative to control; format: functional; in short: as §3
[27] = Cytotoxicity against human 518A2 cells assessed as increase in ROS production at 5 uM after 24 hrs by NBT reduction assay relative to control; format: functional; in short: as §4
[28] = Cytotoxicity against human vinblastine-resistant KBV1 cells after 72 hrs by MTT assay in presence of 24 mM ABC transporter inhibitor verapamil hydrochloride; format: functional, cell-based; conditions: KB-V1, 72 h, in the assay text read “24 uM” for “24 mM”
In short: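 MTT viability assay on P-gp-overexpressing KB-V1/Vbl cells with 24 µM verapamil hydrochloride added before the compound; 72 h exposure. Formazan read at 570/630 nm relative to untreated controls. IC50 from concentration-response curves, mean ± SD of four independent experiments.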

HL-60 [29] = test: Cytotoxicity against human HL60 cells assessed as increase in ROS production at 5 uM after 24 hrs by NBT reduction assay relative to control; format: functional; in short: as §4
HL-60 [30] = test: Cytotoxicity against human HL60 cells after 24 hrs by MTT assay; format: functional, cell-based; conditions: HL-60, 24 h; in short: as §1
[31] = Cytotoxicity against human vinblastine-resistant KBV1 cells after 24 hrs by MTT assay; format: functional, cell-based; conditions: KB-V1, 24 h; in short: as §1
HL-60 [32] = test: Induction of apoptosis in human HL60 cells assessed as increase of caspase 8 activity at 5 uM after 1 to 24 hrs by luminometric assay; format: functional, cell-based; in short: as §2

In the case of `CCCCCCCCCCCCCCCCC(=O)N/N=C(\CO)[C@]1(O)Cc2c(O)c3c(c(O)c2[C@@H](O[C@H]2C[C@H](N)[C@H](O)[C@H](C)O2)C1)C(=O)c1c(OC)cccc1C3=O.Cl` [DOXORUBICIN HEPTADECANOYL HYDRAZONE], the IC50 (MCF7 [1]) is reported as 3200 nM, the Activity (518A2 [2]) is reported as “Active” and the Activity (518A2 [3]) is reported as “Active”. The IC50 [4] was 110 nM, the IC50 [5] was 5100 nM and the IC50 (HL-60 [6]) was 860 nM. For the same compound, the Activity (518A2 [7]) was “Active”, the Activity (HL-60 [8]) was “Active” and the Activity (518A2 [9]) was “Active”. The IC50 (HL-60 [10]) was 280 nM, the Activity (HL-60 [11]) was 94% and the Activity (518A2 [12]) was 80%. For the same compound, the IC50 [13] was 760 nM, the IC50 [14] was 350 nM and the Activity (HL-60 [15]) was 59%. For the same compound, the IC50 (MCF7 [16]) was 170 nM, the Activity (HL-60 [17]) was “Active” and the Activity (HL-60 [18]) was 3.4%. The Activity (HL-60 [19]) was “Active”, the Activity (518A2 [20]) was “Active” and the IC50 (MCF7 [21]) was 3000 nM. The IC50 [22] was 10700 nM, the “Ratio IC50” value [23] was 0.74 and the IC50 (MCF7 [24]) was 5900 nM. For the same compound, the Activity [25] was 71.2%, the Activity (518A2 [26]) was 113% and the Activity [27] was 6.6%. It also gave an IC50 [28] of 3700 nM, an Activity (HL-60 [29]) of 2.8% and an IC50 (HL-60 [30]) of 1400 nM. For the same compound, the IC50 [31] was 42900 nM and the Activity (HL-60 [32]) was “Active”.
